Assay outcomes (PubChem)
The list is not random: actives were taken first. Their share in the collection is about 9%.
M1 antag – antagonists of rat M1 muscarinic receptor. B-score at 10 µM. CHO-M1 cells, Fluo-4 calcium, ACh EC80 antagonist mode; stronger effect = lower value. 3.4% of 64,000 active. Muscarinic acetylcholine receptor M1 (Rattus norvegicus), P08482. AID 628, 2007;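 active = calcium fluorescence response, raw or row-and-column corrected B-score, differing from the plate sample mean either way at a set confidence level, mostly lower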
D1 allo mod – D1 CRE-luciferase signal change, two-sided – cell-based, HEK293 D1, dopamine EC30, D1 allosteric modulator project, primary screen; dopamine EC30 potentiation; actives deviate in either direction; B-score at 10 µM; 5.9% of 58,000 active;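 active = luminescence count or its row- and column-corrected plate score outside the 99.7% band of the plate's sample wells, on either side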
Target sequence (P21728 whole entry, looked up): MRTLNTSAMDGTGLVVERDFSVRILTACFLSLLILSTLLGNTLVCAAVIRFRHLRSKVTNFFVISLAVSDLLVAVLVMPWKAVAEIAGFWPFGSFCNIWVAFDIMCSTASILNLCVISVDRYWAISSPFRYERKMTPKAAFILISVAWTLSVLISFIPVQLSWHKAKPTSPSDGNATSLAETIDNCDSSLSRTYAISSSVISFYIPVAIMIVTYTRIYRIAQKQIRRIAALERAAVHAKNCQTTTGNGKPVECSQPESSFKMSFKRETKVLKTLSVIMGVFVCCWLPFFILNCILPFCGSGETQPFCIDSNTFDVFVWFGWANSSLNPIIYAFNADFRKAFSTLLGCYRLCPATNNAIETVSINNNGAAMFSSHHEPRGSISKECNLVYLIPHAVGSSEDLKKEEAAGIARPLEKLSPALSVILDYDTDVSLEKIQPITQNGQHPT
AP complement – alternative complement pathway inhibitors, primary screen, biochemical, ELISA, human serum, orthogonally pooled compounds. LPS-coated ELISA, C3 deposition; tested in compound mixtures. AID 1235, 2008. 0.08% of 62,000 active. inhibition, % at 5 µM;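 active = inhibition above 30% in each of the two pooled mixtures holding the compound, so the lower value exceeds 30%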;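 note: 0% = serum in Mg-EGTA without compound and 100% = EDTA serum blank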
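Test system: human serum alternative complement pathway, C3 deposition on LPS-coated wells; also added: Plate-bound LPS; doses: 5 µM per compound in ten-compound mixtures; schedule: 1 h at 37 °C; detection: Anti-C3 ELISA, OD 450 nm; evaluation: percent inhibition of C3 deposition onto LPS; repeats: two pool placements per compound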
M1 ag – M1 muscarinic receptor agonists, primary screen, CHO-M1 cells, Fluo-4 calcium, agonist mode. Muscarinic acetylcholine receptor M1. Fluo-4 calcium fluorescence; stronger effect = higher value. B-score at 10 µM. 3% of 64,000 active. AID 626, 2007;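 active = fluorescence rise, raw or as B-score row- and column-corrected plate score, outside the 99.7% band of its plate's samples, either direction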
mHtt clearance – clearance of mutant huntingtin inclusions, primary screen, imaging, HeLa Exon1htt(103Q)mCFP, confocal imaging. aggregate imaging; zero = plate's median compound well. 0.42% of 47,000 active. inhibition, % at 1.5 µM;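 active = inhibition of aggregate fluorescence above about 70%, also judged a hit by eye on the cell image, limit read from the data, passing the limit was not always enough; inconclusive = no rule stated for this call; inactive = not judged a hit on image review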;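 note: cells exposed to compound for three days before fixation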
D1 mod confirm – D1 receptor positive allosteric modulators, retest, confirmation, cell-based, HEK293 D1, CRE-luciferase, duplicate | 88% of 2,200 active | dopamine EC30 potentiation; stronger effect = higher value | AID 642, 2007 | shares compounds with D1 allo mod | luminescence at 10 µM;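 active = luminescence in either of two replicates above the same-plate mean plus 3 SD of the low-dose dopamine control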
D1 no dopamine – D1 receptor agonism without dopamine, confirmation, mechanism study for D1 allosteric modulator project, cell-based, HEK293 D1, CRE-luciferase, secondary assay 1. AID 646, 2007. luminescence, no dopamine; stronger effect = higher value. luminescence at 10 µM. 0.8% of 1,900 active. shares compounds with D1 allo mod; in the data active = luminescence above about 3900
Isoprot counter – alters isoproterenol CRE-luciferase response in HEK293 cells. 63% of 2,200 active. HEK293 D1 CRE-luciferase, isoproterenol EC30 counter-screen. shares compounds with D1 allo mod. AID 647. calls only at 10 µM;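 active = luminescence in either replicate above plate mean of wells with a partly effective reference agonist dose plus 3 SD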;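 note: isoproterenol raises cAMP through native beta-adrenoceptor Gs so signal bypasses D1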
Starred values were filed as active, the others as inactive; i = inactive; ? = inconclusive; nt = no result given; + = active, no number.

SMILES | M1 antag | D1 allo mod | AP complement | M1 ag | mHtt clearance | D1 mod confirm | D1 no dopamine | Isoprot counter
Cc1cccc(C)c1NC(=O)C1(N2CCN(C(=O)c3ccco3)CC2)CCCCC1 | -0.087 | -0.58 | -6 | -0.16 | nt | nt | nt | nt
CC(C)CCSc1nc(N)c(C#N)cc1C#N | -1.7 | 7.7* | -1 | -0.4 | 56 | 14056* | 1652 | +
Cc1cc(C)c(C)c(OCC(=O)N2CCCCCC2)c1 | nt | nt | nt | nt | -14 | nt | nt | nt
COc1ccc(C2C(C(=O)NCCN3CCOCC3)c3ccccc3C(=O)N2C2CCCCC2)cc1 (centres undefined) | 0.7 | -0.087 | 1 | 0.21 | 32 | nt | nt | nt
CN1C(=O)CC(Sc2ncccc2C(=O)O)C1=O (centres undefined) | nt | nt | nt | nt | 9 | nt | nt | nt
Clc1cccc(Nc2c3c(nc4ncnn24)CCC3)c1 | -0.11 | 4.7* | 13 | -1.7 | 43 | 8280* | 1584 | i
Cc1ccc(-c2nnc(N3CCCCC3)c3ccccc23)cc1S(=O)(=O)N1CCN(C)CC1 | -0.44 | 1.2 | 23 | 2.1 | -24 | nt | nt | nt
CCCOn1c(OCC(C)C)nc2ccccc2c1=O | -0.0034 | 4.5* | -10 | 0.15 | 6 | 12220* | 1508 | +
COc1ccc(S(=O)(=O)Nc2ccc3c(c2)OCO3)cc1OC | 0.37 | 3.1* | 9 | 0.37 | nt | 9304* | 1612 | i
CCCn1c2ccccc2c2nnc(SCC(=O)Nc3ncccn3)nc21 | -0.73 | 20* | 8 | -0.053 | -86 | 22748* | 1692 | +
COc1cccc2sc(Nc3nnc(-c4ccc(F)cc4)o3)nc12 | nt | nt | nt | nt | 45 | nt | nt | nt
CCOC(=O)Cc1c(C)nc2c(-c3ccc(Cl)cc3)c[nH]n2c1=O | 0.58 | -0.79 | -5 | -1.1 | nt | nt | nt | nt
CCNc1nc(NC(C)(C)C)nc(N(C#N)CC)n1 | 0.059 | 30* | 16 | -0.29 | 63 | 23548* | 1472 | +
Cn1nnnc1SCc1c(F)cccc1F | -0.046 | 1.3 | 19 | -0.036 | -4 | nt | nt | nt
Cc1noc(NS(=O)(=O)c2ccc(N3Cc4ccccc4C3=O)cc2)c1C | -0.36 | 6.6* | 16 | -0.43 | nt | 15188* | 1676 | +
Cc1ccc2c(c1)-c1c(ssc1=S)C(C)(C)N2C(=O)CSc1nncn1C | -1 | 3.8* | -1 | -0.51 | nt | 11288* | 1508 | i
CCOC(=O)c1cc2c(=O)n3ccccc3nc2n(CCCOC)c1=NC(C)=O | 0.14 | 4.7* | 16 | -0.18 | nt | 9064* | nt | i
COc1cccc(OC)c1OCCCSc1nc(C)cc(=O)[nH]1 | -0.086 | 0.11 | -4 | -0.34 | 39 | nt | nt | nt
CC(C)C1(C)C(=O)N=C2c3ccccc3C(=O)N21 (centres undefined) | -0.12 | -0.096 | 13 | -0.053 | -42 | nt | nt | nt
O=c1[nH]c2ccsc2c(=O)n1-c1ccc(F)c(Cl)c1 | 1 | 8.3* | 2 | 0 | nt | 14224* | 1628 | +
O=C(Nc1ccc(Cl)cc1C(=O)Nc1ccncc1)c1ccco1 | -0.28 | 8.7* | 12 | -0.32 | nt | 11616* | nt | +
CCNC(=O)c1c(O)c2ccccc2[nH]c1=O | -0.47 | 11* | -2 | -0.049 | nt | 15428* | nt | +
C=C(C)Cn1c(SCCCO)nc2c1c(=O)[nH]c(=O)n2C | -0.72 | 3.3 | -8 | -0.47 | 6 | nt | nt | nt
Cc1ccc(C)n1-n1cnc2scc(-c3cccs3)c2c1=O | 0.13 | 17* | 17 | -0.055 | nt | 24272* | 1704 | +
COC(=O)CSc1nc2sc3c(c2c(=O)n1-c1ccccc1)CCN(C)C3 | -2.6 | 17* | -6 | -0.28 | 5 | 10640* | 1480 | +
SMILES | M1 antag | D1 allo mod | AP complement | M1 ag | mHtt clearance | D1 mod confirm | D1 no dopamine | Isoprot counter
Cc1cccc(-c2c3c(=O)n(C)c(=O)n(C)c3cn2C(C)C)c1 | 0.38 | 14* | 16 | 2.8* | 24 | 15796* | 1340 | +
O=c1[nH]c2ccsc2c(=O)n1-c1ccc(F)cc1 | 0.19 | 0.2 | 7 | -0.63 | 0 | nt | nt | nt
COc1cc(C2NC(=O)NC(C)=C2C(=O)OC2CCCC(C)C2)ccc1O (centres undefined) | 0.85 | -0.3 | -3 | 1 | nt | nt | nt | nt
CCOc1ccc(OCCCCN2CCCC2)cc1 | nt | nt | nt | nt | -10 | nt | nt | nt
COc1cccc(-c2cc(C(F)(F)F)n3nc(N)nc3n2)c1 | 0.31 | 7.3* | 7 | 1 | -26 | 15000* | 1596 | +
O=c1o[nH]c(-c2ccccc2)c1C1=NCCCCC1 | -0.083 | 9* | -28 | -0.31 | ? | 6360 | 1616 | i
O=C(O)c1c(-c2ccccc2)c2oc3ccccc3c2[nH]c1=O | 0.14 | -1.4 | 13 | 0.15 | -18 | nt | nt | nt
CCCCCCn1c(NCC)nc2c1c(=O)[nH]c(=O)n2C | -0.11 | 5.3* | -6 | 0.56 | 6 | 9696* | 1604 | +
O=C(c1cnccn1)N1CCN(C/C=C/c2ccccc2)CC1 | 0.16 | nt | 12 | -0.56 | -1 | nt | nt | nt
CCn1c(COc2ccccc2OC)nnc1SCC#N | 0.53 | -0.11 | 2 | 0.37 | nt | nt | nt | nt
Cn1c(SCc2ccccc2F)nc2cccnc21 | -0.53 | 7.4* | -11 | -0.37 | 17 | 7412* | 1864 | +
COc1cc(-c2nc3cnccn3c2Nc2c(C)cccc2C)ccc1O | nt | nt | nt | nt | -2 | nt | nt | nt
COc1ccc(-c2cc(C(F)(F)F)nc(SCC(=O)N3CCOCC3)n2)cc1OC | -0.75 | 23* | 1 | 1.9 | 24 | 16556* | 1792 | +
CCOc1ccc(NC(=O)CN2CCN(CC(=O)Nc3ccc(F)cc3)CC2)cc1 | 0.2 | 0.0079 | 14 | -0.24 | 8 | nt | nt | nt
CCN(CC)S(=O)(=O)c1cccc(-c2nnc(SCCOc3ccc(Cl)cc3)o2)c1 | 0.053 | -1.8 | 6 | -1.5 | nt | nt | nt | nt
Cc1cc(-c2nsc(=O)o2)c(S(C)(=O)=O)s1 | nt | 0.51 | 18 | nt | nt | nt | nt | nt
Cc1cccc(C)c1OCC(O)CNS(=O)(=O)c1ccccc1C(=O)N1CCCCC1 (centres undefined) | -1.1 | nt | nt | 4.8 | -8 | nt | nt | nt
CCOC(=O)c1ccccc1NC(=O)c1ccc(NS(C)(=O)=O)cc1 | 0.16 | 19* | 12 | -0.39 | -43 | 19196* | 1760 | +
